According to ChEMBL document CHEMBL1135915, “Structure-activity relationships in 1,4-benzodioxan-related compounds. 7. Selectivity of 4-phenylchroman analogues for alpha(1)-adrenoreceptor subtypes” (J Med Chem, 2002):

Assays:
[1] = target: T1, Alpha-1A adrenergic receptor (Rattus norvegicus, UniProt P43140); assay: Antagonistic affinity tested against isolated Rat Prostatic Vas Deferens Alpha-1A adrenergic receptor; format: functional, tissue-based; conditions: read-out: pA2 (converted)
T1 sequence (P43140 whole entry): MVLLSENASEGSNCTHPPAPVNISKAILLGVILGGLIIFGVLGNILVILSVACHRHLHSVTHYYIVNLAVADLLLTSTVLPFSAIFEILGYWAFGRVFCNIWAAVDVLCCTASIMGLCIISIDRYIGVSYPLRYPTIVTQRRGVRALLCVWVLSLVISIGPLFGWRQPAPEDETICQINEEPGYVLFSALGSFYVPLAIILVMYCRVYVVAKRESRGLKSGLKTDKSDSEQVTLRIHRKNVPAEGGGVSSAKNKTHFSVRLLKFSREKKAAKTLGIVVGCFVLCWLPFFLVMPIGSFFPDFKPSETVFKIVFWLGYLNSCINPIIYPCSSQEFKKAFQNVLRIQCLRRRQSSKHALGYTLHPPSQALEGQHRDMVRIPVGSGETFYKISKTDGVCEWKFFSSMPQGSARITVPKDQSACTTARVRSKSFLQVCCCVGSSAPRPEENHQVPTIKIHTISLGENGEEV

[2] = target: T1, Alpha-1A adrenergic receptor; assay: Antagonistic affinity tested against isolated Rat Prostate Alpha-1A adrenergic receptor; format: functional; conditions: read-out: pA2 (converted)
How it was run: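 Prostate strips from male Wistar rats (275-300 g), 2 g tension in modified Krebs at 37 °C, 95% O2/5% CO2, pH 7.4, primed with 1.0 µM (-)-noradrenaline. After 90 min wash, a cumulative noradrenaline curve was run, then a second after 30 min antagonist equilibration. Single antagonist concentration in the range 0.01-1 µM; pKB by van Rossum.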

[3] = target: T2, Alpha-1D adrenergic receptor (Rattus norvegicus, UniProt P23944); assay: Antagonistic affinity tested against isolated Rat Thoracic Aorta Alpha-1D adrenergic receptor; format: functional, tissue-based; conditions: read-out: pA2 (converted)
T2 sequence (P23944 whole entry): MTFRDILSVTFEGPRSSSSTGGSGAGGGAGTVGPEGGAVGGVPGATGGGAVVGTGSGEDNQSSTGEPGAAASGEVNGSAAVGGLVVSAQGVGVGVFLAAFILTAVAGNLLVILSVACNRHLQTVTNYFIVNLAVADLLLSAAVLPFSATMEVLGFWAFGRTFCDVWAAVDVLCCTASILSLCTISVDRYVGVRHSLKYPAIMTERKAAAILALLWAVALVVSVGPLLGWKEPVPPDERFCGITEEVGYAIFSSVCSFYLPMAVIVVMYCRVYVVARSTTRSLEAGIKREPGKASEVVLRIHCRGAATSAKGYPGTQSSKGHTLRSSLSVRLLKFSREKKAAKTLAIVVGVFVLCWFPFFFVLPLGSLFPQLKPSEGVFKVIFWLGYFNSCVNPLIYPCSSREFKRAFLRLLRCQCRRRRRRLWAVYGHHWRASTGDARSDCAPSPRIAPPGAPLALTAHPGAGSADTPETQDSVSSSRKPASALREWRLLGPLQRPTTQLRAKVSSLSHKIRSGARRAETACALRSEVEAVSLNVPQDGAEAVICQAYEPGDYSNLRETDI

[4] = target: T3, Alpha-1B adrenergic receptor (Rattus norvegicus, UniProt P15823); assay: Antagonistic affinity tested against isolated Rat Spleen Alpha-1B adrenergic receptor; format: functional; conditions: read-out: pA2 (converted)
T3 sequence (P15823 whole entry): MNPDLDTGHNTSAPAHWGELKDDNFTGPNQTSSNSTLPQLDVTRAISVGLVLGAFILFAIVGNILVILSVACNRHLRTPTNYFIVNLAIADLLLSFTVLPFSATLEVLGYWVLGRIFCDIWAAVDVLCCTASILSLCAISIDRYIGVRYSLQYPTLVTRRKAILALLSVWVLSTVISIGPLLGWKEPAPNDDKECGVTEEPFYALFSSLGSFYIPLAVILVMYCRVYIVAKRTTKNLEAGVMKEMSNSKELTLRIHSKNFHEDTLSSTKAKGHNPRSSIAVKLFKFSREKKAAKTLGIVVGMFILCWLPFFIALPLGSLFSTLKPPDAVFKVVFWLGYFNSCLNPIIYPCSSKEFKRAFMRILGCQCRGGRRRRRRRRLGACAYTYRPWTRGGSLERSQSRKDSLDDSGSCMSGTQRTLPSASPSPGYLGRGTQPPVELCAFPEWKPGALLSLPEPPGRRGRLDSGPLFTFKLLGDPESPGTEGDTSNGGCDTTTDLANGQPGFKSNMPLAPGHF
How it was run: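 Rat spleen strips, 1 g resting tension, in Krebs with 4.0 µM propranolol and 0.01 mM K2EDTA, equilibrated 2 h. Cumulative isometric (-)-phenylephrine curves at 30 min intervals; the second served as control.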

[5] = target: T4, 5-hydroxytryptamine receptor 1A (Homo sapiens, UniProt P08908); assay: Affinity constant on HeLa cells expressing Human recombinant 5-hydroxytryptamine receptor 1A
T4 sequence (P08908 whole entry): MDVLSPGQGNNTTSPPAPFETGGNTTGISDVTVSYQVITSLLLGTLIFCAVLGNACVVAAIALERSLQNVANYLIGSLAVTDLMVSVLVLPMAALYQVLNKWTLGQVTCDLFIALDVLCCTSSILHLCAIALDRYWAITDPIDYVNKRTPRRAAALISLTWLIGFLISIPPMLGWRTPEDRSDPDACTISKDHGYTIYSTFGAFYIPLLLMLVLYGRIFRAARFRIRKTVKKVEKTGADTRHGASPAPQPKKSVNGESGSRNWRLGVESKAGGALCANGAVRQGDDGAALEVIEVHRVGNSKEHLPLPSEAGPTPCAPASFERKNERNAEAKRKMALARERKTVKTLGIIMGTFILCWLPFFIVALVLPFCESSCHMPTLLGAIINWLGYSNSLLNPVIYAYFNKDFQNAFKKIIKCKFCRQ

[6] = target: T5, Alpha-1A adrenergic receptor (Homo sapiens, UniProt P35348); assay: Affinity constant on CHO cells expressing Human recombinant Alpha-1A adrenergic receptor; format: cell-based
T5 sequence (P35348 whole entry): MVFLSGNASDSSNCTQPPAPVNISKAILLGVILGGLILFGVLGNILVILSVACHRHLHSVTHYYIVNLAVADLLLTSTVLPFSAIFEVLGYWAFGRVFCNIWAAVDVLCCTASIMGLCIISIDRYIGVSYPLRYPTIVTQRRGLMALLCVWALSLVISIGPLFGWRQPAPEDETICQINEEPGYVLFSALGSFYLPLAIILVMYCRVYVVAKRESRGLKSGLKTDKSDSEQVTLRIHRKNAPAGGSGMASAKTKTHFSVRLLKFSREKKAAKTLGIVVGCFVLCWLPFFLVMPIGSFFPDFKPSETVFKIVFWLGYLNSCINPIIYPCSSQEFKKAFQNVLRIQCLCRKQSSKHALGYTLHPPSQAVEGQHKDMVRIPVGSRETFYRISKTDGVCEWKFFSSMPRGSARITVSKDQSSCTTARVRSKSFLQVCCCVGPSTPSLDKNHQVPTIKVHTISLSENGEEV

[7] = target: T6, Alpha-1B adrenergic receptor (Homo sapiens, UniProt P35368); assay: Affinity constant on CHO cells expressing Human recombinant Alpha-1B adrenergic receptor; format: cell-based
T6 sequence (P35368 whole entry): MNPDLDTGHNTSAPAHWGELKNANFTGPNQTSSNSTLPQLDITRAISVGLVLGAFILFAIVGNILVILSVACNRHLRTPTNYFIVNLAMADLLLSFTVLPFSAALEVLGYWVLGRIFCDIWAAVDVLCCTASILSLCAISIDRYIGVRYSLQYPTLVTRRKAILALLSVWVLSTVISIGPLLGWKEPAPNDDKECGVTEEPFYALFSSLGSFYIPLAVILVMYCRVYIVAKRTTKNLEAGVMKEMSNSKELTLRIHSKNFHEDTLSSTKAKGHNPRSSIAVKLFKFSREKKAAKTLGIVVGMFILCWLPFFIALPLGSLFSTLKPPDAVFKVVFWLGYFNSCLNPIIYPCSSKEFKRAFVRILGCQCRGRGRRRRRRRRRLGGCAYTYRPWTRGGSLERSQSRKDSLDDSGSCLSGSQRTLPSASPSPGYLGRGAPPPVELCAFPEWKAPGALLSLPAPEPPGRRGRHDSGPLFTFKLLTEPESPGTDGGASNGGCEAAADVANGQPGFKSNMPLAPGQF

[8] = target: T7, Alpha-1D adrenergic receptor (Homo sapiens, UniProt P25100); assay: Affinity constant on CHO cells expressing Human recombinant Alpha-1D adrenergic receptor; format: cell-based
T7 sequence (P25100 whole entry): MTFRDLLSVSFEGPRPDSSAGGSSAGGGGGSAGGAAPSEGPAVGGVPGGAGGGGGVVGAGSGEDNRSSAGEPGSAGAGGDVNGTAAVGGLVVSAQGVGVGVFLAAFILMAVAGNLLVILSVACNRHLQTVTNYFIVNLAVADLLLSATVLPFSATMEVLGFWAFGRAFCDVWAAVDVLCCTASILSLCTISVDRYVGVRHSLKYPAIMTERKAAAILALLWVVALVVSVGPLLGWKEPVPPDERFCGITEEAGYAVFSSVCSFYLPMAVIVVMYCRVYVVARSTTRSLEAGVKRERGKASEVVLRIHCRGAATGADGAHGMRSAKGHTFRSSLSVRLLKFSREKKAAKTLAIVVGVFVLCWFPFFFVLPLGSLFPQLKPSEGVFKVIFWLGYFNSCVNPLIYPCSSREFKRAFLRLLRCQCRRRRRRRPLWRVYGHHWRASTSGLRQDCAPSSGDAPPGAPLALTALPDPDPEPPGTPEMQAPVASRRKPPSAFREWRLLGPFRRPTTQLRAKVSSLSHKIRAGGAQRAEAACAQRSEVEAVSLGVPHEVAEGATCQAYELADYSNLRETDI

SMILES	Kb [1]	Kb [2]	Kb [3]	Kb [4]	Ki [5]	Ki [6]	Ki [7]	Ki [8]
COc1cccc(OC)c1OCCNCC1COc2ccccc2O1 (stereo not drawn)	0.309 nM	0.537 nM	1.58 nM					
COc1cccc(OC)c1OCCNC[C@@H]1Oc2ccccc2O[C@H]1c1ccccc1	5.75 nM	5.89 nM	32.4 nM	2510 nM				
COc1cccc(OC)c1OCCNCCOc1ccccc1Cc1ccccc1	58.9 nM	33.9 nM	16.6 nM	67.6 nM	10.7 nM	0.398 nM	2.82 nM	3.63 nM
COc1cccc(OC)c1OCCNCC1CC(c2ccccc2)c2ccccc2S1 (stereo not drawn)	6.17 nM	4.9 nM	17.4 nM	155 nM	15.1 nM	0.0891 nM	1.15 nM	0.437 nM
COc1cccc(OC)c1OCCNCC1CC(c2ccccc2)c2ccccc2C1=O (stereo not drawn)	0.447 nM	0.347 nM	2 nM	26.3 nM	11 nM	0.251 nM	1.23 nM	0.182 nM

Continued by falling Ki [5], values first:

Kb [1]	Kb [2]	Kb [3]	Kb [4]	Ki [5]	Ki [6]	Ki [7]	Ki [8]	SMILES
209 nM	107 nM	61.7 nM	302 nM	10.2 nM	2.34 nM	27.5 nM	22.9 nM	COc1cccc(OC)c1OCCNC[C@H]1C[C@H](c2ccccc2)c2ccccc2S1
1.32 nM	1.12 nM	0.275 nM	28.8 nM	6.46 nM	0.0501 nM	0.0398 nM	0.0891 nM	COc1cccc(OC)c1OCCNC[C@@H]1C[C@H](c2ccccc2)c2ccccc2O1
178 nM	288 nM	91.2 nM	110 nM	6.31 nM	0.513 nM	12.3 nM	17 nM	COc1cccc(OC)c1OCCNCC1Cc2ccccc2C(c2ccccc2)C1 (stereo not drawn)
			33.1 nM	0.372 nM		708 nM		COc1ccccc1N1CCN(CCN2C(=O)CC3(CCCC3)CC2=O)CC1 [BMY-7378]
